Source: article PMC3632105 (Nucleic Acids Research, 2013)
Values joined by “and” are separate entries in the source; they are usually repeats but may differ in a detail not shown here. Equal values may be shown once.

Legend:
[1] = Sedimentation coefficient of the free proteins; format: physicochemical; settings: low salt buffer: 5 mM potassium phosphate, pH 7.4, 5 mM NaCl, 8% (w/v) glycerol, 0.5 mM DTT; 20°C, 50 000 rpm
Summary of the method: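 Sedimentation velocity in double-sector cells, recording 280 nm absorbance versus radial position. Samples were full-length DnaG, DnaG-N (residues 1–433), DnaG-C (434–581) and E. coli SSB. Concentrations came from 280 nm extinction coefficients. Data were evaluated as c(s) distributions in SEDFIT.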

DnaG-C [2] = test: Isothermal titration calorimetry of DnaG-C with SSB-Carb peptide; format: binding, Escherichia coli; settings: for binding (association) constant KA by ITC: model of n identical independent sites
DnaG-C [3] = test: NMR titration; format: binding, Escherichia coli; settings: 300 µM 15N-DnaG-C titrated with SSB-Carb, 295 K, 600 MHz
Summary of the method: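 15N-DnaG-C in 5 mM potassium phosphate pH 7.4, 5 mM NaCl, 2 mM DTT, 10% D2O. Peptide was added from a 30 mM DMSO stock to final 0, 0.1, 0.3, 0.6 and 1 mM. SOFAST-HMQC spectra used 16 scans. Shift = sqrt[Δδ(1H)² + (Δδ(15N)/10)²], comparing no peptide with 1 mM.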

SSB = settings: low salt conditions; cited from earlier work
[4] = 150 mM NaCl, 5 mM potassium phosphate, pH 7.4, 8% (w/v) glycerol, 25°C, SSB-Carb on DnaG-C

With DnaG: full-length E. coli DnaG primase the “sedimentation coefficient, free protein” value [1] was 3.4 S.

For “EcoSSB: Escherichia coli single-stranded DNA-binding protein; concentrations given in tetramers”, the “sedimentation coefficient, free protein” value [1] was 3.9 S.

With WMDFDDDIPF [SSB-Carb] the “binding (association) constant KA by ITC” value (DnaG-C [2]; 5 mM NaCl, 5 mM potassium phosphate, pH 7.4, 8% (w/v) glycerol, 25°C, 1.04 mM SSB-Carb titrated into 46 µM DnaG-C) was 240000 M⁻¹, the “binding enthalpy ΔH by ITC” value (DnaG-C [2]; 5 mM NaCl, 5 mM potassium phosphate, pH 7.4, 8% (w/v) glycerol, 25°C, SSB-Carb on DnaG-C) was -52.0 kJ/mol and the “binding (association) constant KA by ITC” value (DnaG-C [2]; 150 mM NaCl, 5 mM potassium phosphate, pH 7.4, 8% (w/v) glycerol, 25°C, 1.08 mM SSB-Carb titrated into 46 µM DnaG-C) was 74000 M⁻¹ and ~70000 M⁻¹. The “binding enthalpy ΔH by ITC” value (DnaG-C [2]; [4]) was -41.3 kJ/mol, the “binding stoichiometry n by ITC” value (DnaG-C [2]; [4]) was 0.89 and the “change of affinity on increase of salt concentration” value (DnaG-C [2]; from 5 to 150 mM NaCl, DnaG-C/SSB-Carb interaction, ITC) was “decreases the affinity only by a factor of about three”. The “chemical shift change of W522 side chain of DnaG-C (in words)” value (DnaG-C [3]) was “not only the chemical shifts of tryptophan 522 backbone change upon addition of SSB-Carb peptide but also those of the side chain” and the “chemical shift change of W522 side chain of DnaG-C (in words)” value (DnaG-C [3]; listed as peptide) was “strong changes in chemical shift on peptide binding”.

For χ: χ subunit of DNA polymerase III, the “increase in SSB-binding affinity in presence of ssDNA” value (SSB) is listed as 20 fold.

B1: DnaG-N: amino acid residues 1–433 of DnaG (protein, UniProt P0ABS5 1-433, looked up, fragment)
chain: MAGRIPRVFINDLLARTDIVDLIDARVKLKKQGKNFHACCPFHNEKTPSFTVNGEKQFYHCFGCGAHGNAIDFLMNYDKLEFVETVEELAAMHNLEVPFEAGSGPSQIERHQRQTLYQLMDGLNTFYQQSLQQPVATSARQYLEKRGLSHEVIARFAIGFAPPGWDNVLKRFGGNPENRQSLIDAGMLVTNDQGRSYDRFRERVMFPIRDKRGRVIGFGGRVLGNDTPKYLNSPETDIFHKGRQLYGLYEAQQDNAEPNRLLVVEGYMDVVALAQYGINYAVASLGTSTTADHIQLLFRATNNVICCYDGDRAGRDAAWRALETALPYMTDGRQLRFMFLPDGEDPDTLVRKEGKEAFEARMEQAMPLSAFLFNSLMPQVDLSTPDGRARLSTLALPLISQVPGETLRIYLRQELGNKLGILDDSQLERLMPK
For B1, the “sedimentation coefficient, free protein” value [1] was 2.9 S.

B2: DnaG-C: amino acid residues 434–581 of DnaG, C-terminal helicase-binding domain (protein, UniProt P0ABS5 434-581, looked up, fragment)
chain: AAESGVSRPVPQLKRTTMRILIGLLVQNPELATLVPPLENLDENKLPGLGLFRELVNTCLSQPGLTTGQLLEHYRGTNNAATLEKLSMWDDIADKNIAEQTFTDSLNHMFDSLLELRQEELIARERTHGLSNEERLELWTLNQELAKK
modifications: helicase-binding domain
For B2, the “sedimentation coefficient, free protein” value [1] was 1.4 S.
